Among the data in ChEMBL document CHEMBL1154120, “Synthesis and properties of nucleoside derivatives acylated by chemically stable 2-(trimethylsilyl)benzoyl group” (Bioorg Med Chem, 2009) are Stability values, retold here.

What all share (format): physicochemical
Series [1] is described as follows: Chemical stability in NH3-EtOH (9:1, v/v) at room temperature assessed as time taken for complete hydrolysis. An outline of the steps:
(§1)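 Nucleoside derivatives carrying 2-substituted benzoyl masking groups were kept in the basic solution. The time until hydrolysis was complete was recorded. Substrates showing no change over a 24 h observation window were scored as stable at 24 h.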

Series [2] is described as follows: Chemical stability in NH3-EtOH (9:1, v/v) at 55 deg C assessed as time taken for complete hydrolysis. An outline of the steps:
as §1

Series [3] can be described thus: Chemical stability in 0.5 M NaOH/EtOH solution at room temperature assessed as time taken for complete hydrolysis. An outline of the steps: as §1
Series [4] can be described thus: Chemical stability in 2 M NaOH/EtOH solution at room temperature assessed as time taken for complete hydrolysis. In a few lines: as §1
Series [5] is described as follows: Chemical stability in 1.5 M NaOMe/MeOH solution at room temperature assessed as time taken for complete hydrolysis. In a few lines:
as §1

Take `Cc1cn([C@H]2C[C@H](O)[C@@H](COC(=O)c3ccccc3C(C)(C)C)O2)c(=O)[nH]c1=O`: the Stability in series [1] was above 24 h; in series [2], above 24 h; in series [3], 24 h; in series [4] it was 4 h.
Regarding `Cc1ccccc1C(=O)OC[C@H]1O[C@@H](n2cc(C)c(=O)[nH]c2=O)C[C@@H]1O`, the Stability turned out to be 24 h in series [1], 10 h in series [2], 1 h in series [3] and 0.25 h in series [4].
Take `C[Si](C)(C)c1ccccc1C(=O)O[C@@H]1[C@H](O)[C@@H](CO)O[C@H]1n1ccc(=O)[nH]c1=O`: the Stability turned out to be 48 h in series [1] and 8 h in series [2].
Take `Cc1cn([C@H]2C[C@H](O)[C@@H](COC(=O)c3ccccc3[Si](C)(C)C)O2)c(=O)[nH]c1=O`: the Stability in series [1] was above 24 h; in series [2], above 24 h; in series [3], 24 h; in series [4] it was 4 h.
On to `C[Si](C)(C)c1ccccc1C(=O)Nc1ccn([C@H]2C[C@H](O)[C@@H](CO)O2)c(=O)n1`, for which the Stability in series [2], in series [4] and in series [5] was above 24 h throughout.
`Cc1cn([C@H]2C[C@H](O)[C@@H](COC(=O)C=C[Si](C)(C)C)O2)c(=O)[nH]c1=O`: the Stability in series [1] was found to be 12 h; in series [2] it was 4 h.
